Rows were chosen to be rich in hits. Some 4.2% of all compounds tested hit in one or more screens of this group.
AHR act = human AHR activation; AHR-responsive luciferase reporter cells, luminescence; P35869; 320,000 tested, 2.5% active; AID 2796; activation, % at 5 µM; in the data active = activation above about 47%;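 note: 0% = vehicle wells and 100% = reference agonist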
Target sequence (P35869 whole entry, looked up): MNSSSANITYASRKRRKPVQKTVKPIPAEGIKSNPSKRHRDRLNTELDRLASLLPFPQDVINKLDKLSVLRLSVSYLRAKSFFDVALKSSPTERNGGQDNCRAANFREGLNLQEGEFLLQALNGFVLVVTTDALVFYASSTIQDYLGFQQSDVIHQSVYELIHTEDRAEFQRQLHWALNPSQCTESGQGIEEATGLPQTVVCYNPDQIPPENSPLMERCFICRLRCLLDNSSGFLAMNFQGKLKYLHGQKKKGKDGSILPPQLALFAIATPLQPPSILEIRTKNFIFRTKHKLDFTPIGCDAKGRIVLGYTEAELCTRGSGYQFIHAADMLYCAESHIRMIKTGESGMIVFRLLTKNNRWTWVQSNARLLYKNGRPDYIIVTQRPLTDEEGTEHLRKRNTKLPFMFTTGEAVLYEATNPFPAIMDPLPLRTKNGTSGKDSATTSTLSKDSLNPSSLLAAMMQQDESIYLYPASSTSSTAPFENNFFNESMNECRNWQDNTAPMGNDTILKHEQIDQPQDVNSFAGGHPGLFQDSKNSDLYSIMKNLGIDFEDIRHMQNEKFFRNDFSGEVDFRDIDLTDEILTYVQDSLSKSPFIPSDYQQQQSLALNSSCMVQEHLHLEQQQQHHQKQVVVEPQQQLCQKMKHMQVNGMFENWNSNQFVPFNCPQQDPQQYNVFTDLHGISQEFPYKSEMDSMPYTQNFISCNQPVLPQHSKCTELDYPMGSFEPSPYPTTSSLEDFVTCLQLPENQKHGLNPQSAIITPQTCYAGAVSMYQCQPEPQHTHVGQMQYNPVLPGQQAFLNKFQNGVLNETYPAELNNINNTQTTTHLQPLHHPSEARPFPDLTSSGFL
FXN GAA850 act = increases GAA850 frataxin promoter reporter activity; HEK293 lucGAA850 FXN promoter luciferase reporter, 24 h; percent of 10 µM SAHA response; activation, % at 6 µM; 360,000 tested, 0.56% active; AID 540364;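 active = activation above the average of all compounds screened plus 3 SD, cutoff fixed separately per campaign, cut at about 7.5% in these data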;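 note: 0% = DMSO wells and 100% = 10 µM SAHA wells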
HDAC3 inh = blocks human histone deacetylase 3; recombinant HDAC3, fluorogenic peptide/trypsin coupled, fluorescence; inhibition, % at 8.3 µM; 320,000 tested, 0.15% active; in the data active = inhibition above about 26%, passing the limit was not always enough
Fh CTSL1 inh = blocks F. hepatica cathepsin L1 in PFM18AAP counter-screen; recombinant F. hepatica cathepsin L1, Z-Leu-Arg-MCA fluorescence; inhibition, % at 5.96 µM; 300,000 tested, 0.49% active; AID 1906;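 active = inhibition above the mean of all tested compounds plus 3 SD, set per screening campaign, cut at about 17% in these data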;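 note: 0% = plate median of test compound wells and 100% = 1 µM Z-Phe-Ala-diazomethylketone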
SENP1 FRET inh = blocks the human SENP1 SUMO protease catalytic domain. recombinant SENP1 catalytic domain, CyPet-SUMO1-YPet FRET cleavage. inhibition, % at 10 µM. 360,000 tested, 0.21% active;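 active = inhibition at least 30% at 10 µM, raw YFP signal under a set limit, fluorescence ratio 0.5 to 1.5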;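 note: 0% = enzyme with DMSO and 100% = no enzyme wells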
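system = hSENP1 catalytic domain, recombinant | reagent = SFCypet-SUMO1-SFYpet substrate at 25 nM | doses = one dose per compound, 10 µM, 0.5% DMSO | incubation = enzyme reaction for 50 min at room temperature, dark | measured by = FRET, CFP and YFP emission | controls = no-enzyme low, enzyme-DMSO high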
PfM18AAP inh = blocks P. falciparum M18 aspartyl aminopeptidase. recombinant PfM18AAP, H-Glu-NHMec fluorogenic cleavage. inhibition, % at 7.35 µM. 290,000 tested, 1.2% active;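 active = inhibition above the campaign mean inhibition over all tested compounds plus 3 SD, cut at about 28% in these data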;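 note: 0% = plate median of test compound wells and 100% = 2 mM ZnCl2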
An asterisk follows results filed as active; ? = inconclusive; . = no result shown.

SMILES | AHR act | FXN GAA850 act | HDAC3 inh | Fh CTSL1 inh | SENP1 FRET inh | PfM18AAP inh
COCCN1CCC(CO)C1 (centres undefined) | . | -1 | . | . | -4 | .
CCOc1ccc(NC(=O)C2CCCN(c3cnccn3)C2)cc1 (centres undefined) | 64* | 2 | 5 | -1 | 1 | 6
COc1ccc(Cl)cc1NC(=O)c1cccc([N+](=O)[O-])c1O | . | 1 | . | . | -3 | .
CC(C)N1CCC(C)(C(=O)Nc2ccccc2Oc2ccccc2)C1 (centres undefined) | . | 0 | . | . | 0 | .
O=[N+]([O-])c1ccc2c3n([n+]([O-])c2c1)CCN=C3c1ccc(Cl)cc1 | 48* | 2 | -7 | 1 | -21 | .
N#Cc1cc(-c2ccccc2)nc(N2CCNCC2)n1 | 50* | 3 | 1 | 1 | -2 | 5
COc1ccccc1-c1nc2c3ccccc3nc(=S)n2[nH]1 | 68* | 2 | -9 | 0 | 0 | 6
CCOC(=O)Nc1ccc2c(c1)N(C(=O)CCN(CC)CC)c1ccccc1CC2 | 5 | -1 | -3 | 7 | -2 | -12
CCNCCNc1ccc(Cl)cc1[N+](=O)[O-] | 1 | 0 | -4 | 36* | 4 | 5
O=C(O)C1CC(c2ccccc2)=Nc2ccccc2S1 (centres undefined) | 53* | 4 | . | -2 | 0 | 11
Cc1ccc(Cl)cc1N1C(=O)CC(Sc2ccccc2N)C1=O (centres undefined) | . | 1 | . | . | 2 | .
COc1cc2c(C)nc3c(c(C)nn3-c3ccccc3)c2cc1OC | 21 | 0 | -11 | -4 | -60 | -15
NC(=O)C1CCN(S(=O)(=O)c2cc3c4c(c2)CCN4C(=O)CC3)CC1 | -2 | 2 | -6 | 4 | 2 | .
CCOC(=O)C1=C(Cc2ccc(OC)cc2)C(=O)c2ccccc2C1=O | . | -1 | . | . | 40* | 7
CC1(C(=O)NCc2ccccc2Br)CCN1Cc1csc2ccccc12 (centres undefined) | . | 3 | . | . | -1 | .
COc1ccc(-c2cn3c(C)c(C(=O)NC(C)(C)C)sc3n2)cc1 | 55* | 5 | -3 | -2 | 0 | 2
CCOc1cc2c3c(c1)C1(C(=O)N3C(C)(C)CC2C)C(C#N)=C(N)N2C(=C1C#N)Nc1ccccc12 (centres undefined) | 58* | 0 | -2 | 5 | -12 | 13
CCC(=O)Nc1ccc(Cl)c(NC(=O)c2cccc(OC)c2)c1 | -4 | 1 | 9 | -3 | 1 | -12
Cn1cc(-c2nnc(-c3ccccc3)o2)c2ccccc21 | 49* | 2 | -8 | 1 | -2 | 5
O=C(NCCC1=CCCCC1)C1CC(=O)N(Cc2ccccc2)C1 (centres undefined) | 0 | 0 | 0 | 3 | -3 | 7
Oc1c(Br)cc2oc3c(c2c1CNCc1ccccc1)CCCC3 | 1 | 1 | -3 | -4 | 1 | 31*
CC(=O)Nc1nc(=O)c2ccccc2s1 | 3 | 0 | -2 | 1 | -1 | 30*
CCn1c(C)nc2cc(C(=O)NN=Cc3ccc([N+](=O)[O-])cc3)ccc21 | -6 | 2 | -2 | . | 3 | .
CCOC(=O)CC(NC(=O)CCS(=O)(=O)c1ccc2c(c1)n(C)c(=O)c(=O)n2C)c1ccc(C)cc1 (centres undefined) | -1 | -3 | -10 | 1 | -1 | -6
COc1ccc(C(=O)c2c(C(F)(F)F)oc3c2C(=O)c2ccccc2C3=O)cc1OC | -16 | -2 | -2 | 31* | 1 | -3
SMILES | AHR act | FXN GAA850 act | HDAC3 inh | Fh CTSL1 inh | SENP1 FRET inh | PfM18AAP inh
Fc1cccc(Oc2nc3ccccc3n3cccc23)c1 | 23 | 1 | 1 | 65* | -4 | -6
COc1ccc(OC)c(NC(=S)N(CCc2c(C)[nH]c3ccccc23)Cc2cccs2)c1 | 50* | -3 | 0 | -5 | -5 | 6
COCCn1c(C)cc(/C=C(\C#N)C(=O)OC(C)C(=O)Nc2ccc(NC(C)=O)cc2)c1C (centres undefined) | 1 | 1 | 0 | -2 | -14 | .
O=C(N/N=C/c1cc(Br)ccc1OC(=O)c1ccc(Br)cc1)c1ccncc1 | 15 | -5 | 1 | 2 | 7 | -2
Cc1ccccc1CS(=O)(=O)c1nnc([C@H](CC(C)C)NC(=O)OC(C)(C)C)o1 | 0 | -2 | 38* | 82* | 1 | -128
Cc1nc2cc(N3CCCCC3)c(NC(=O)c3cccnc3)cc2c(=O)n1Cc1ccccc1 | 49* | 1 | -11 | 6 | -9 | -5
OC(COc1ccc(Cl)cc1Cl)Cn1ccnc1 (centres undefined) | 47* | 1 | -1 | 0 | -2 | 3
Cc1ccc(NCCN(C)C)c2c(=O)c3cc(O)ccc3sc12 | . | -4 | . | . | 37* | .
O=C(O)c1ccc(N/N=C2/CCSc3ccc(F)cc32)cc1 | 2 | 2 | 5 | 8 | -3 | 29*
Cc1cnc(C(=O)Nc2nnc(C3CC3)s2)cn1 | 10 | 3 | -2 | -1 | 1 | 3
O=C(Nc1ccccc1)N1CCn2c1nc1ccccc12 | 51* | 3 | 2 | 2 | 0 | -5
COc1ccc(C(=O)NN)cc1 | 8 | 1 | 3 | 2 | 2 | -5
O=C(N/N=C/c1ccccn1)c1cc(-c2cccc3ccccc23)n[nH]1 | 70* | 2 | 8 | 2 | -1 | -7
COc1ccc(N=C2CCS(=O)(=O)c3sccc32)cc1 | 2 | 3 | 0 | -3 | 1 | 3
Cc1ccc(C(=O)Oc2cccc(-n3cnnn3)c2)cc1 | 1 | 0 | 1 | -2 | 5 | 0
COc1ccccc1NS(=O)(=O)c1ccc(C(=O)NCCCN2CCOCC2)cc1 | . | 2 | . | . | 0 | .
Clc1ccc(-c2nnc(-c3ccccc3)c(-c3c[nH]c4ccccc34)n2)cc1 | 51* | 4 | 0 | -3 | -11 | -5
O=C(O)c1cc(Nc2cc(Cl)c3nonc3c2[N+](=O)[O-])ccc1O | 3 | -1 | 2 | 5 | 2 | -24
COC(=O)/C(=C1/Oc2ccc(C(C)(C)C)cc2S1)C(F)(F)F | 0 | 1 | 3 | 0 | -1 | 0
COc1cc(C(=O)Nc2nnc(C)s2)cc(OC)c1OC | 69* | 0 | . | 0 | -2 | -2
CCOC(=O)c1c[nH]c2ccc3ccccc3c2c1=O | 7 | 0 | ? | 2 | 1 | 4
COc1cc(OC)nc(Nc2nc(C(N)Cc3ccc(C(F)(F)F)cc3)cs2)n1 (centres undefined) | . | -2 | . | . | 0 | .
c1ccc(-c2nccc(-c3ccc4c(c3)OCO4)n2)cc1 | 79* | 3 | -13 | 0 | -2 | 3
Cn1cnnc1SCC(=O)Nc1ccc(S(N)(=O)=O)cc1 | 0 | -1 | -10 | -3 | 1 | -6

Screening data from PubChem.
